Test results published in ChEMBL document CHEMBL1133045, “Enhancing the aqueous solubility of d4T-based phosphoramidate prodrugs” (Bioorg Med Chem Lett, 2000).

Legend:
[1] = Partition coefficient (logP); type: physicochemical; conditions: octanol/water
Procedure, shortened: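 LogP measured as the 1-octanol/water partition coefficient.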

CCRF-CEM [2] = assay: Compound was evaluated for the cytotoxicity against CEM cell proliferation by 50%; type: functional; conditions: Homo sapiens
CCRF-CEM [3] = assay: Concentration required to protect CEM/TK- cells against cytopathicity of HIV-2 by 50%; type: functional, cell-based; conditions: Homo sapiens
CCRF-CEM [4] = assay: Concentration required to protect CEM cells against cytopathicity of HIV-1 by 50%; type: functional, cell-based; conditions: Homo sapiens
CCRF-CEM [5] = assay: Concentration required to protect CEM cells against cytopathicity of HIV-2 by 50%; type: functional, cell-based; conditions: Homo sapiens

| Structure (SMILES) | logP [1] | CC50 (CCRF-CEM [2]) [nM] | EC50 (CCRF-CEM [3]) [nM] | EC50 (CCRF-CEM [4]) [nM] | EC50 (CCRF-CEM [5]) [nM] |
| --- | --- | --- | --- | --- | --- |
| CCOCCOc1ccc(OP(=O)(NC(C)C(=O)OC)OCC2C=CC(n3cc(C)c(=O)[nH]c3=O)O2)cc1 (stereo unspecified) | 1.1 | 64000 | 400 | 200 | 250 |
| COC(=O)C(N)Cc1ccc(OP(=O)(NC(C)C(=O)OC)OCC2C=CC(n3cc(C)c(=O)[nH]c3=O)O2)cc1 (stereo unspecified) | 0.09 |  | 5000 | 4000 | 10000 |
| COCCOc1ccc(OP(=O)(NC(C)C(=O)OC)OCC2C=CC(n3cc(C)c(=O)[nH]c3=O)O2)cc1 (stereo unspecified) | 0.86 | 35000 | 340 | 90 | 600 |
| COCCOCCOCCOc1ccc(OP(=O)(NC(C)C(=O)OC)OCC2C=CC(n3cc(C)c(=O)[nH]c3=O)O2)cc1 (stereo unspecified) | 0.86 | 114000 | 1350 | 750 | 1300 |
| COC(=O)C(C)NP(=O)(OC[C@@H]1C=C[C@H](n2cc(C)c(=O)[nH]c2=O)O1)Oc1ccccc1 (stereo partly specified) | 1.04 | 33000 |  |  |  |
| COC(=O)C(C)NP(=O)(OC[C@@H]1C=C[C@H](n2cc(C)c(=O)[nH]c2=O)O1)Oc1ccc(OC)cc1 (stereo partly specified) | 1.09 | > 100000 | 47 | 57 | 53 |
| COCCOCCOc1ccc(OP(=O)(NC(C)C(=O)OC)OCC2C=CC(n3cc(C)c(=O)[nH]c3=O)O2)cc1 (stereo unspecified) | 0.86 | 47000 | 1200 | 550 | 1000 |
| COC(=O)C(C)NP(=O)(OCC1C=CC(n2cc(C)c(=O)[nH]c2=O)O1)Oc1ccc(CC(NC(=O)OC(C)(C)C)C(=O)OC)cc1 (stereo unspecified) | 1.07 | 217000 | 800 | 650 | 700 |
